{"source": "ChEMBL document CHEMBL1146679", "about": "“Synthesis and biological evaluation of pyrrolo[2,1-c][1,4]benzodiazepine (PBD) C8 cyclic amine conjugates” (2004)", "key": {"A2780 [1]": {"test_system": "A2780", "test": "Resistance factor was determined as IC50 cisplatin-resistant/parent for human A2780 ovarian cell line", "format": "functional", "how_it_was_run": "(§1)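 Resistance factor computed as IC50 in cisplatin-resistant line divided by IC50 in parent line, for the A2780/A2780cisR and CH1/CH1cisR pairs, from 96 h, 37 °C growth-inhibition assays against PBD-free controls.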"}, "A2780 [2]": {"test_system": "A2780", "test": "Concentration required to inhibit A2780cisR cell growth when compared with control after incubation for 96 h at 37 C", "format": "functional, cell-based", "conditions": "Homo sapiens", "how_it_was_run": "(§2)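 Human ovarian tumour lines (SKOV-3, A2780, A2780cisR, CH1, CH1cisR) exposed to agent for 96 h at 37 °C; growth compared with PBD-free controls; IC50 taken as concentration giving 50% growth inhibition.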"}, "Nucleic Acid [3]": {"test_system": "Nucleic Acid", "test": "In vitro induced thermal stabilization of duplex DNA melting after incubation with the compound (20 uM) at 37 C for 18 h", "format": "functional", "conditions": "Bos taurus", "how_it_was_run": "(§3)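 Duplex calf thymus DNA (100 µM in DNAp) mixed with ligand (20 µM), 5:1 molar ratio, in 10 mM NaH2PO4/Na2HPO4 + 1 mM Na2EDTA, pH 7.00 ± 0.01; held at 37 °C for 0, 4 or 18 h before thermal melting; ΔTm relative to DNA alone, ±0.1 °C, at least 3 determinations.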"}, "Nucleic Acid [4]": {"test_system": "Nucleic Acid", "test": "In vitro induced thermal stabilization of duplex DNA melting after incubation with the compound (20 uM) at 37 C for 4 h", "format": "functional", "conditions": "Bos taurus", "how_it_was_run": "as §3"}, "SK-OV-3": {"test_system": "SK-OV-3", "test": "Concentration required to inhibit SKOV-3 cell growth when compared with control after incubation for 96 hr at 37 C", "format": "functional, cell-based", "conditions": "Homo sapiens", "how_it_was_run": "as §2"}, "A2780 [5]": {"test_system": "A2780", "test": "Concentration required to inhibit A2780 cell growth when compared with control after incubation for 96 hr at 37 C", "format": "functional, cell-based", "conditions": "Homo sapiens", "how_it_was_run": "as §2"}, "CH1 [6]": {"test_system": "CH1", "test": "Concentration required to inhibit CH1 tumor cell growth when compared with control after incubation for 96 hr at 37 C", "format": "functional, cell-based", "conditions": "Homo sapiens", "how_it_was_run": "as §2"}, "CH1 [7]": {"test_system": "CH1", "test": "Concentration required to inhibit CH1cisR tumor cell growth when compared with control after incubation for 96 hr at 37 C", "format": "functional, cell-based", "conditions": "Homo sapiens", "how_it_was_run": "as §2"}, "Nucleic Acid [8]": {"test_system": "Nucleic Acid", "test": "In vitro induced thermal stabilization of duplex DNA melting after incubation with the compound (20 uM) at 37 C for 0 h", "format": "functional", "conditions": "Bos taurus", "how_it_was_run": "as §3"}, "CH1 [9]": {"test_system": "CH1", "test": "Resistance factor was determined as IC50 cisplatin-resistant/parent for human CH1cisR tumor ovarian cell line", "format": "functional", "how_it_was_run": "as §1"}, "[10]": {"test": "Activity in NCI standard hollow fibre assay after intraperitoneal administration", "format": "functional"}, "[11]": {"test": "Total activity in NCI standard hollow fibre assay", "format": "functional"}, "[12]": {"test": "Activity in NCI standard hollow fibre assay after subcutaneous administration", "format": "functional"}, "Nucleic Acid [13]": {"test_system": "Nucleic Acid", "test": "gIn vitro induced thermal stabilization of duplex DNA melting after incubation with the compound (20 uM) at 37 C for 0 h", "format": "functional", "conditions": "Bos taurus", "how_it_was_run": "as §3"}}}
{"smiles": "COc1cc2c(cc1OC)C(=O)N1CCC[C@H]1C=N2", "values": [{"measurement": "RF", "setting": "A2780 [1]", "result": 2.4}, {"measurement": "Concentration", "setting": "A2780 [2]", "result": 0.155, "unit": "µM"}, {"measurement": "ΔTm", "setting": "Nucleic Acid [3]", "result": 0.6, "unit": "°C"}, {"measurement": "ΔTm", "setting": "Nucleic Acid [4]", "result": 0.4, "unit": "°C"}, {"measurement": "Concentration", "setting": "SK-OV-3", "result": 1.7, "unit": "µM"}, {"measurement": "Concentration", "setting": "A2780 [5]", "result": 0.064, "unit": "µM"}, {"measurement": "Concentration", "setting": "CH1 [6]", "result": 0.082, "unit": "µM"}, {"measurement": "Concentration", "setting": "CH1 [7]", "result": 0.11, "unit": "µM"}, {"measurement": "ΔTm", "setting": "Nucleic Acid [8]", "result": 0.2, "unit": "°C"}, {"measurement": "RF", "setting": "CH1 [9]", "result": 1.3}]}
{"smiles": "COc1cc2c(cc1OCCC(=O)N1Cc3ccccc3C1)N=C[C@@H]1CCCN1C2=O", "values": [{"measurement": "Score", "setting": "[10]", "result": 40}, {"measurement": "RF", "setting": "A2780 [1]", "result": 4}, {"measurement": "Concentration", "setting": "A2780 [2]", "result": 0.94, "unit": "µM"}, {"measurement": "ΔTm", "setting": "Nucleic Acid [3]", "result": 1.3, "unit": "°C"}, {"measurement": "ΔTm", "setting": "Nucleic Acid [4]", "result": 1.1, "unit": "°C"}, {"measurement": "Concentration", "setting": "SK-OV-3", "result": 1.45, "unit": "µM"}, {"measurement": "Score", "setting": "[11]", "result": 40}, {"measurement": "Concentration", "setting": "A2780 [5]", "result": 0.23, "unit": "µM"}, {"measurement": "Concentration", "setting": "CH1 [6]", "result": 0.24, "unit": "µM"}, {"measurement": "Concentration", "setting": "CH1 [7]", "result": 0.42, "unit": "µM"}, {"measurement": "Score", "setting": "[12]", "result": 2}, {"measurement": "ΔTm", "setting": "Nucleic Acid [8]", "result": 1, "unit": "°C"}, {"measurement": "RF", "setting": "CH1 [9]", "result": 2}]}
{"smiles": "COc1cc2c(cc1OCCC(=O)N1CCc3ccccc31)N=C[C@@H]1CCCN1C2=O", "values": [{"measurement": "RF", "setting": "A2780 [1]", "result": 3.2}, {"measurement": "Concentration", "setting": "A2780 [2]", "result": 4.9, "unit": "µM"}, {"measurement": "ΔTm", "setting": "Nucleic Acid [3]", "result": 1.2, "unit": "°C"}, {"measurement": "ΔTm", "setting": "Nucleic Acid [4]", "result": 1, "unit": "°C"}, {"measurement": "Concentration", "setting": "SK-OV-3", "result": 5.8, "unit": "µM"}, {"measurement": "Concentration", "setting": "A2780 [5]", "result": 1.55, "unit": "µM"}, {"measurement": "Concentration", "setting": "CH1 [6]", "result": 1.5, "unit": "µM"}, {"measurement": "Concentration", "setting": "CH1 [7]", "result": 3, "unit": "µM"}, {"measurement": "ΔTm", "setting": "Nucleic Acid [8]", "result": 0.7, "unit": "°C"}, {"measurement": "RF", "setting": "CH1 [9]", "result": 2}]}
{"smiles": "COc1cc2c(cc1OCCC(=O)N1CCCCC1)N=C[C@@H]1CCCN1C2=O", "values": [{"measurement": "RF", "setting": "A2780 [1]", "result": 4.5}, {"measurement": "Concentration", "setting": "A2780 [2]", "result": 14.5, "unit": "µM"}, {"measurement": "ΔTm", "setting": "Nucleic Acid [3]", "result": 1.2, "unit": "°C"}, {"measurement": "ΔTm", "setting": "Nucleic Acid [4]", "result": 0.9, "unit": "°C"}, {"measurement": "Concentration", "setting": "SK-OV-3", "result": 23.5, "unit": "µM"}, {"measurement": "Concentration", "setting": "A2780 [5]", "result": 3.2, "unit": "µM"}, {"measurement": "Concentration", "setting": "CH1 [6]", "result": 4.9, "unit": "µM"}, {"measurement": "Concentration", "setting": "CH1 [7]", "result": 7.9, "unit": "µM"}, {"measurement": "ΔTm", "setting": "Nucleic Acid [8]", "result": 0.8, "unit": "°C"}, {"measurement": "RF", "setting": "CH1 [9]", "result": 1.6}]}
{"smiles": "COc1cc2c(cc1OCCC(=O)N1CCCC1)N=C[C@@H]1CCCN1C2=O", "values": [{"measurement": "RF", "setting": "A2780 [1]", "result": 2.9}, {"measurement": "Concentration", "setting": "A2780 [2]", "result": 4.3, "unit": "µM"}, {"measurement": "ΔTm", "setting": "Nucleic Acid [3]", "result": 1.2, "unit": "°C"}, {"measurement": "ΔTm", "setting": "Nucleic Acid [4]", "result": 0.9, "unit": "°C"}, {"measurement": "ΔTm", "setting": "Nucleic Acid [13]", "result": 0.5, "unit": "°C"}, {"measurement": "Concentration", "setting": "SK-OV-3", "result": 5.4, "unit": "µM"}, {"measurement": "Concentration", "setting": "A2780 [5]", "result": 1.5, "unit": "µM"}, {"measurement": "Concentration", "setting": "CH1 [6]", "result": 1.4, "unit": "µM"}, {"measurement": "Concentration", "setting": "CH1 [7]", "result": 1.85, "unit": "µM"}, {"measurement": "RF", "setting": "CH1 [9]", "result": 1.3}]}
{"smiles": "COc1cc2c(cc1OCc1ccccc1)N=C[C@@H]1CCCN1C2=O", "values": [{"measurement": "RF", "setting": "A2780 [1]", "result": 2.8}, {"measurement": "Concentration", "setting": "A2780 [2]", "result": 0.48, "unit": "µM"}, {"measurement": "ΔTm", "setting": "Nucleic Acid [3]", "result": 0.4, "unit": "°C"}, {"measurement": "ΔTm", "setting": "Nucleic Acid [4]", "result": 0.4, "unit": "°C"}, {"measurement": "Concentration", "setting": "SK-OV-3", "result": 0.46, "unit": "µM"}, {"measurement": "Concentration", "setting": "A2780 [5]", "result": 0.17, "unit": "µM"}, {"measurement": "Concentration", "setting": "CH1 [6]", "result": 0.145, "unit": "µM"}, {"measurement": "Concentration", "setting": "CH1 [7]", "result": 0.145, "unit": "µM"}, {"measurement": "ΔTm", "setting": "Nucleic Acid [8]", "result": 0.2, "unit": "°C"}, {"measurement": "RF", "setting": "CH1 [9]", "result": 1}]}
